Assay results: PubChem BioAssay
Results filed as inconclusive are left out.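 How the source made its calls, unless noted: active means cell viability at or below a set limit in both duplicate runs, the limit being the all-compound median minus 4 SD (cut at about 23% in these data, passing the limit was not always enough); inconclusive means no clear call, values can overlap the other calls; inactive means the rest.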

Tests used:
[1] = S. cerevisiae growth inhibition in permissive medium (OD615), pilot counter-assay for S. cerevisiae lifespan shortening project, permissive growth control (AID 705;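 active means growth inhibition above 25% in both replicates, a cutoff set 3 SD above the mean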); details: OD615, 24 h, at 10 µM, stronger effect = higher value
Outline: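 assay system = Saccharomyces cerevisiae strain carrying genetically modified DeaD replicative-lifespan system | technique = absorbance (optical density) at 615 nm | buffer or medium = permissive raffinose/galactose medium | timing = cells pre-grown 4 h, then 24 h compound exposure, 30 °C humidified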

[2] = S. cerevisiae growth inhibition in restrictive medium, OD615, pilot screen, restrictive growth control, yeast lifespan reduction project (AID 706;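 active means growth inhibition above a set limit, 3 SD over mean compound inhibition, in both replicates, cut at about 43% in these data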;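 further: modified DeaD lifespan yeast strain shifted to restrictive glucose medium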); details: OD615, 48 h, at 10 µM, stronger effect = higher value
Outline: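 System: modified S. cerevisiae. Buffer or medium: CSMM-D glucose medium. Incubation: 4 h pre-growth plus 48 h compound exposure, 30 °C. Detection: absorbance (optical density) measured at 615 nm.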

[3] = doxorubicin toxicity protection in MRP-1 cells – H69AR cells, CellTiter-Glo, duplicate, MRP-1 activator project, pilot screen (AID 807;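 active means viability increase at or above a cutoff of the median across tested compounds plus 3 SD, cut at about 8.5% in these data, passing the limit was not always enough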;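 further: compound pretreatment 18-22 h then 72 h combined with doxorubicin; 0% = doxorubicin alone and 100% = vehicle without doxorubicin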); details: H69AR viability with doxorubicin, CellTiter-Glo luminescence; at 10 µM; stronger effect = higher value
[4] = viability of HCT116 without oncogenic beta-catenin – human colon tumor cells, pilot screen (AID 823); details: HCT116 beta-catenin knockout viability, CellTiter-Glo, 60 h; at 10 µM; stronger effect = lower value;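 further: 0% = wells killed by 20 µM Hyamine and 100% = untreated DMSO cell wells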
[5] = viability of PTEN-null HCT116 cells – cell-based, HCT116 clonal line, CellTiter-Glo, pilot screen (AID 824;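 active means viability at or below 27.92% in each of two runs, the all-compound median minus 4 SD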;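 further: 0% = 20 µM Hyamine control and 100% = vehicle cell control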); details: HCT116 PTEN-deleted viability, 60 h, at 10 µM, stronger effect = lower value
[6] = RAM pathway blockade in budding yeast – dse1pr::URA3 reporter, 5-FOA selection, pilot screen (AID 869;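 active means inhibition over a set limit, the all-compound mean plus 3 SD, in both replicate runs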;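 further: 0% = DMSO wells with no growth and 100% = 10 µM 1-NA-PP1 with full growth; RAM network block rescues cells from 5-FOA so hits raise OD615 growth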); details: S. cerevisiae dse1pr::URA3 5-FOA growth, OD615, 2 d; at 10 µM; stronger effect = higher value; strain carries analog-sensitive mutant Cbk1 kinase
[7] = RAM signaling pathway blockade in yeast – S. cerevisiae, Pdr1DBD-CYC8 efflux-inhibited sensitized strain, primary screen (AID 1298;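 active means RAM network inhibition above 8.4% in each of two replicates, 3 SD over the compound average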;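 further: 0% = DMSO untreated cells without growth and 100% = 10 µM 1-NA-PP1 full growth; higher means more yeast growth rescued from 5-FOA killing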); details: S. cerevisiae cbk1-as DSE1-URA3 strain, 5-FOA growth OD615, 2 d; at 50 µM; stronger effect = higher value

Cc1ccc2oc3c(c(=O)c2c1)C(c1cccc(Cl)c1)N(CCCN1CCOCC1)C3=O (stereo not given)
inactive: growth inhibition [1] -0.165% | growth inhibition [2] 2.74% | viability increase [3] -3.81% | viability [4] 76.8% | viability [5] 79% | inhibition [6] 0.735% | RAM network inhibition [7] 2.4%

CCn1c2ccccc2c2nnc(SCc3cc(=O)n4ccsc4n3)nc21
inactive: growth inhibition [1] -8.94% | growth inhibition [2] 8.05% | viability increase [3] -2.35% | viability [4] 93.5% | viability [5] 86.3% | inhibition [6] 1.52% | RAM network inhibition [7] 8.94%

C=CCNC(=O)C1CC(=O)N(c2ccc(C)cc2)C1 (stereo not given)
inactive: growth inhibition [1] -10.6% | growth inhibition [2] -4.72% | viability increase [3] -3.08% | viability [4] 93.9% | viability [5] 86.1% | inhibition [6] 0.995% | RAM network inhibition [7] 4.77%

NS(=O)(=O)c1ccc(CCNC(=O)C2CCCN(S(=O)(=O)c3cccnc3)C2)cc1 (stereo not given)
inactive: growth inhibition [1] -8.75% | growth inhibition [2] -8.71% | viability increase [3] -0.63% | viability [4] 108% | viability [5] 97.7% | inhibition [6] 1.63% | RAM network inhibition [7] 5.27%

O=C(N1CCOCC1)N1CCN(c2ccccc2F)CC1
inactive: growth inhibition [1] -0.135% | growth inhibition [2] 0.07% | viability increase [3] -2.64% | viability [4] 97.9% | viability [5] 99.7% | inhibition [6] 0.325% | RAM network inhibition [7] 4.21%

COc1ccc(CCNC(=O)CSc2nnnn2-c2ccccc2)cc1
inactive: growth inhibition [1] 2.08% | growth inhibition [2] -9.2% | viability increase [3] -2.24% | viability [4] 94.7% | viability [5] 88.8% | inhibition [6] 1.33% | RAM network inhibition [7] 6.52%

Cc1cccc(N2CCN(C(c3cccs3)c3nnnn3C(C)(C)C)CC2)c1C (stereo not given)
inactive: growth inhibition [1] -10.2% | growth inhibition [2] -9.96% | viability increase [3] -0.98% | viability [4] 55.5% | viability [5] 56.7% | inhibition [6] 0.97% | RAM network inhibition [7] 5.15%

NC(=O)CSc1nnc(Cn2c(=O)sc3ccccc32)n1CCc1ccccc1
inactive: growth inhibition [1] 1.14% | growth inhibition [2] 26.2% | viability increase [3] -1.54% | viability [4] 101% | viability [5] 94.2% | inhibition [6] 0.275% | RAM network inhibition [7] 4.54%

Cc1ccc(C(=O)Nc2nc3ccccc3n2CCN2CCCC2)cc1
inactive: growth inhibition [1] -11.4% | growth inhibition [2] -2% | viability increase [3] -5.99% | viability [4] 37.4% | viability [5] 51.5% | inhibition [6] 0.665% | RAM network inhibition [7] 7.05%

O=C(Cn1cnc2c(cnn2-c2ccccc2)c1=O)NC1CCCC1
inactive: growth inhibition [1] 3.55% | growth inhibition [2] -3.13% | viability increase [3] 1.03% | viability [4] 99.2% | viability [5] 95.8% | inhibition [6] 1.77% | RAM network inhibition [7] 2.38%

COc1cccc(Nc2cc(C)nc3nc(C)nn23)c1
inactive: growth inhibition [1] -0.125% | growth inhibition [2] 4.21% | viability increase [3] -1.69% | viability [4] 108% | viability [5] 97.6% | inhibition [6] 1.68% | RAM network inhibition [7] 2.37%

CCOC(=O)c1cc2c(=O)n3cccc(C)c3nc2n(CCCOC)c1=NC(=O)c1cccnc1
inactive: growth inhibition [1] -11.3% | growth inhibition [2] -9.9% | viability increase [3] -4.94% | viability [4] 92.5% | viability [5] 92.2% | inhibition [6] 0.515% | RAM network inhibition [7] 6.01%

CC(C)=C1C2C=CC1C(C(=O)Nc1cc(C)ccc1C)C2C(=O)O (stereo not given)
inactive: growth inhibition [1] -14.6% | growth inhibition [2] -12.2% | viability increase [3] -4.28% | viability [4] 87.4% | viability [5] 85.8% | inhibition [6] 1.78% | RAM network inhibition [7] 6.92%

Cc1ccccc1-n1c(=O)cc(N2CCCCCC2)[nH]c1=O
inactive: growth inhibition [1] -4.08% | growth inhibition [2] -0.93% | viability increase [3] -2.23% | viability [4] 99.9% | viability [5] 98.1% | inhibition [6] 2.07% | RAM network inhibition [7] 6.58%

COc1ccc(S(=O)(=O)Cc2ccc(C(=O)N3CCCC3)o2)cc1
inactive: growth inhibition [1] 5.75% | growth inhibition [2] -2.15% | viability increase [3] -1.61% | viability [4] 96.7% | viability [5] 91% | inhibition [6] 1.11% | RAM network inhibition [7] 4.21%
